{"source": "ChEMBL document CHEMBL1122488", "about": "“synthesis and antitumor activity of 2-deoxyribofuranosides of 3-deazaguanine” (1983)", "format_in_all_cases": "functional", "key": {"Mus musculus [1]": {"test_system": "Mus musculus", "assay": "Percentage growth inhibition of mammary adenocarcinoma 16/C in B6C3F1 female mice at 40 mg/kg dose […]", "conditions": "sc", "outline": "(§1)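 C3H mammary adenocarcinoma 16/C, lung-passed in C3H female mice. Freshly harvested 2- to 4-mm3 fragments were implanted subcutaneously into 18- to 20-g B6C3F1 females on day 0, and the mice were randomized the next day. Drugs were dissolved in 0.2 M phosphate buffer and given ip once daily on days 1-9; controls received 0.2 mL buffer. Tumor weight was estimated from caliper length and width by […].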"}, "Mus musculus [2]": {"test_system": "Mus musculus", "assay": "Change in weight on day 9 of mammary adenocarcinoma 16/C in B6C3F1 female mice at 80 mg/kg […]", "outline": "as §1"}, "Mus musculus [3]": {"test_system": "Mus musculus", "assay": "Percentage growth inhibition of mammary adenocarcinoma 16/C in B6C3F1 female mice at 80 mg/kg dose […]", "conditions": "sc", "outline": "as §1"}, "Mus musculus [4]": {"test_system": "Mus musculus", "assay": "Tumor weight on day 17 of C3H mammary adenocarcinoma 16/C in B6C3F1 female mice at 40 mg/kg […]", "outline": "as §1"}, "Mus musculus [5]": {"test_system": "Mus musculus", "assay": "Change in weight on day 9 of mammary adenocarcinoma 16/C in B6C3F1 female mice at 40 mg/kg […]", "outline": "as §1"}, "Mus musculus [6]": {"test_system": "Mus musculus", "assay": "Animals with palpable tumors on day 17 at 40 mg/kg by subcutaneous administration in B6C3F1 female mice; 6/6", "conditions": "route intraperitoneal, in the assay text read “intraperitoneal administration” for “subcutaneous administration”", "outline": "as §1"}, "Mus musculus [7]": {"test_system": "Mus musculus", "assay": "Animals with palpable tumors on day 17 at 80 mg/kg by subcutaneous administration in B6C3F1 female mice; 6/6", "conditions": "route intraperitoneal, in the assay text read “intraperitoneal administration” for “subcutaneous administration”", "outline": "as §1"}, "L1210": {"test_system": "L1210", "assay": "Effective dose that produced 50% inhibition of L1210 Leukemia cell growth in culture", "conditions": "Mus musculus, read-out: ED50 (the source's name)", "outline": "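The value is the drug concentration in the culture medium that gave 50% inhibition of L1210 leukemia cell growth, relative to untreated controls, after a 48-h incubation. Results are mean ± standard error.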"}, "Mus musculus [8]": {"test_system": "Mus musculus", "assay": "Tumor weight on day 17 of C3H mammary adenocarcinoma 16/C in B6C3F1 female mice at 80 mg/kg by subcutaneous administration", "conditions": "route intraperitoneal, in the assay text read “intraperitoneal administration” for “subcutaneous administration”", "outline": "as §1"}, "Mus musculus [9]": {"test_system": "Mus musculus", "assay": "Tumor weight of C3H mammary adenocarcinoma 16/C in B6C3F1 female mice at 100 mg/kg by subcutaneous administration on day 17", "conditions": "route intraperitoneal, in the assay text read “intraperitoneal administration” for “subcutaneous administration”", "outline": "as §1"}, "Mus musculus [10]": {"test_system": "Mus musculus", "assay": "Change in weight of mammary adenocarcinoma 16/C in B6C3F1 female mice at 100 mg/kg […] on day 9", "outline": "as §1"}, "Mus musculus [11]": {"test_system": "Mus musculus", "assay": "Percentage growth inhibition of mammary adenocarcinoma 16/C in B6C3F1 female mice at the dose of 100 mg/kg by subcutaneous administration", "conditions": "ip, in the assay text read “intraperitoneal administration” for “subcutaneous administration”", "outline": "as §1"}, "Mus musculus [12]": {"test_system": "Mus musculus", "assay": "Change in weight of mammary adenocarcinoma 16/C in B6C3F1 female mice at 50 mg/kg […] on day 9", "outline": "as §1"}, "Mus musculus [13]": {"test_system": "Mus musculus", "assay": "Animals with palpable tumors on day 17 at the dose of 100 mg/kg by […] in 6 B6C3F1 female mice; 6/6 animals were with palpable tumors.", "outline": "as §1"}, "Mus musculus [14]": {"test_system": "Mus musculus", "assay": "Percentage growth inhibition of mammary adenocarcinoma 16/C in B6C3F1 female mice at the dose of 50 mg/kg by subcutaneous administration", "conditions": "ip, in the assay text read “intraperitoneal administration” for “subcutaneous administration”", "outline": "as §1"}, "Mus musculus [15]": {"test_system": "Mus musculus", "assay": "Animals with palpable tumors on day 17 at the dose of 50 mg/kg by […] in 6 B6C3F1 female mice; 6/6 animals were with palpable tumors.", "outline": "as §1"}, "Mus musculus [16]": {"test_system": "Mus musculus", "assay": "Tumor weight of C3H mammary adenocarcinoma 16/C in B6C3F1 female mice at 50 mg/kg by subcutaneous administration on day 17", "conditions": "route intraperitoneal, in the assay text read “intraperitoneal administration” for “subcutaneous administration”", "outline": "as §1"}, "Mus musculus [17]": {"species_on_record": "Mus musculus", "assay": "Percentage growth inhibition of mammary adenocarcinoma 16/C in B6C3F1 female mice", "outline": "as §1"}, "Mus musculus [18]": {"test_system": "Mus musculus", "assay": "Tumor weight of C3H mammary adenocarcinoma 16/C in B6C3F1 female mice at 80 mg/kg by subcutaneous administration on day 17", "conditions": "route intraperitoneal, in the assay text read “intraperitoneal administration” for “subcutaneous administration”", "outline": "as §1"}, "Mus musculus [19]": {"test_system": "Mus musculus", "assay": "Change in weight of mammary adenocarcinoma 16/C in B6C3F1 female mice by subcutaneous administration on day 9", "outline": "as §1"}, "Mus musculus [20]": {"test_system": "Mus musculus", "assay": "Animals with palpable tumors on day 17 after subcutaneous administration in 6 B6C3F1 female mice; 5/6 animals were with palpable tumors.", "conditions": "in the assay text read “intraperitoneal administration” for “subcutaneous administration”", "outline": "as §1"}}}
{"smiles": "Nc1cc2c(ncn2[C@H]2C[C@H](O)[C@@H](CO)O2)c(O)n1", "values": [{"measurement": "inhibition in vivo at 40 mg/kg", "setting": "Mus musculus [1]", "result": 25, "unit": "%"}, {"measurement": "Delta weight", "setting": "Mus musculus [2]", "result": 1.2}, {"measurement": "inhibition in vivo at 80 mg/kg", "setting": "Mus musculus [3]", "result": 69.7, "unit": "%"}, {"measurement": "Tumor weight", "setting": "Mus musculus [4]", "result": 2.7, "unit": "g"}, {"measurement": "Delta weight", "setting": "Mus musculus [5]", "result": 0.58}, {"measurement": "Animals with palpable tumor", "setting": "Mus musculus [6]", "result": 6}, {"measurement": "Animals with palpable tumor", "setting": "Mus musculus [7]", "result": 6}, {"measurement": "EC50", "setting": "L1210", "result": 9, "unit": "µM"}, {"measurement": "Tumor weight", "setting": "Mus musculus [8]", "result": 1.09, "unit": "g"}]}
{"smiles": "Nc1cc2ncn([C@@H]3O[C@H](CO)[C@@H](O)[C@H]3O)c2c(=O)[nH]1", "values": [{"measurement": "EC50", "setting": "L1210", "result": 750, "unit": "µM"}]}
{"smiles": "Nc1cc2ncn([C@H]3C[C@H](O)[C@@H](CO)O3)c2c(O)n1", "values": [{"measurement": "Tumor weight", "setting": "Mus musculus [9]", "result": 3.5, "unit": "g"}, {"measurement": "Delta weight", "setting": "Mus musculus [10]", "result": 0.95}, {"measurement": "inhibition in vivo at 100 mg/kg", "setting": "Mus musculus [11]", "result": 2.8, "unit": "%"}, {"measurement": "Delta weight", "setting": "Mus musculus [12]", "result": 0.72}, {"measurement": "Animals with palpable tumor", "setting": "Mus musculus [13]", "result": 6}, {"measurement": "inhibition in vivo at 50 mg/kg", "setting": "Mus musculus [14]", "result": 18.1, "unit": "%"}, {"measurement": "Animals with palpable tumor", "setting": "Mus musculus [15]", "result": 6}, {"measurement": "EC50", "setting": "L1210", "result": 950, "unit": "µM"}, {"measurement": "Tumor weight", "setting": "Mus musculus [16]", "result": 2.95, "unit": "g"}]}
{"smiles": "Nc1cc2c(ncn2[C@@H]2O[C@H](CO)[C@@H](O)[C@H]2O)c(=O)[nH]1", "values": [{"measurement": "EC50", "setting": "L1210", "result": 7, "unit": "µM"}]}
{"smiles": "Nc1cc2[nH]cnc2c(=O)[nH]1", "note": "[DEZAGUANINE]", "values": [{"measurement": "Inhibition", "setting": "Mus musculus [17]", "result": 93.1, "unit": "%"}, {"measurement": "Tumor weight", "setting": "Mus musculus [18]", "result": 0.25, "unit": "g"}, {"measurement": "Delta weight", "setting": "Mus musculus [19]", "result": 0.06}, {"measurement": "EC50", "setting": "L1210", "result": 11, "unit": "µM"}, {"measurement": "Animals with palpable tumor", "setting": "Mus musculus [20]", "result": 5}]}
